OX1R antag-1: antagonists of human orexin 1 receptor (OX1R). OX1R-expressing cells, FRET antagonist read-out. inhibition, % at 6.6 µM. 330,000 compounds, 1.8% hits; in the data active means inhibition mostly above about 38%, no sharp cut-off; inactive means mostly below about 40%;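 further: 0% = agonist challenge alone and 100% = reference antagonist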
Target sequence (O43613 whole entry, looked up): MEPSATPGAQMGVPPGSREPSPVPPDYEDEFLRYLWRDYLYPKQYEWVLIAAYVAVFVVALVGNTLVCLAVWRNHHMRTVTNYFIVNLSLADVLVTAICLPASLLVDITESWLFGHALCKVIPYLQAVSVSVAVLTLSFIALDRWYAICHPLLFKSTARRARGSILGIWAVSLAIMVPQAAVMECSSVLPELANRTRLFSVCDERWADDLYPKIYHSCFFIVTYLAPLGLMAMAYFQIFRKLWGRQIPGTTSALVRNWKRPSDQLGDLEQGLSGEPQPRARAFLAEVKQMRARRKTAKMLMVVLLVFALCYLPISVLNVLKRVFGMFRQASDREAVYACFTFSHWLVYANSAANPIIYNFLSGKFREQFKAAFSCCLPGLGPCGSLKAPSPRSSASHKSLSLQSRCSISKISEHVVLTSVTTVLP
CHO parental Ca: ATP-evoked calcium signal inhibitors, parental CHO, primary screen, counter-screen for OX1R antagonist project, cell-based, fluorescence, Fluo-8 calcium dye. inhibition, % at 5.6 µM. 330,000 compounds, 0.63% hits. AID 463079, 2010. parental CHO-K1, ATP-induced calcium, Fluo-8 fluorescence;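 active means inhibition above that plate's mean sample inhibition plus 3 SD, cut at about 26% in these data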;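 further: 0% = ATP-challenged DMSO wells and 100% = DMSO wells without ATP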
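Assay system: parental CHO cells; Read-out basis: percent inhibition of ATP-evoked calcium rise, normalized to controls; Benchmarks: ATP and no-ATP DMSO wells; Compound dosing: single nominal dose of 5.6 µM per compound; Signal: Fluo-8 calcium dye fluorescence; Also added: ATP as calcium-mobilizing challenge; Repeats: singlicate.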
CHO-K1 Ca ag: counter-screen for M1 agonists: effect in parental CHO-K1 cells | Fluo-8 calcium fluorescence; scaled to maximal ATP response, vehicle zero | activation, % at 3 µM | 360,000 compounds, 0.48% hits | AID 602248, 2012; in the data active means activation above about 15%;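 further: untransfected CHO-K1 host cells lacking M1 receptor as counterscreen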
M1 PAM parental: nonselective calcium activators in parental CHO-K1 cells, primary screen, counter-screen for M1 PAM project, cell-based, Fluo-8 calcium fluorescence, full deck, 1536-well; ATP EC20; 0% at ATP EC20, 100% at ATP max; activation, % at 3 µM; 360,000 compounds, 0.02% hits; AID 602247, 2012;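 active means activation above the run cutoff, the mean activation of all test compounds plus 3 SD, cut at about 40% in these data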;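 further: peak over basal fluorescence ratio in a 140 s read after ATP addition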
CHO-K1 Ca antag: M1 antagonist counterscreen hit in parental CHO-K1 cells; ATP-induced calcium, Fluo-8 fluorescence; inhibition, % at 3 µM; 360,000 compounds, 0.6% hits; AID 602250;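 active means inhibition above a per-plate cutoff, the plate's mean sample inhibition plus 3 SD, cut at about 24% in these data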;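 further: 0% = DMSO plus EC80 ATP and 100% = DMSO alone without ATP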
OX1R antag-2: OX1R (HCRTR1) antagonists, primary screen, fluorescence, CHO/OX1R cells, Fluo-8 calcium, orexin A; Orexin/Hypocretin receptor type 1 (Homo sapiens), O43613; Fluo-8 calcium fluorescence; inhibition, % at 5 µM; 330,000 compounds, 0.43% hits; AID 434989, 2010;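 active means inhibition above its plate's threshold, mean inhibition of all tested compounds on the plate plus 3 SD, cut at about 37% in these data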;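 further: 0% = orexin A challenge wells and 100% = SB-334867-A antagonist wells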
An asterisk follows results filed as active; · = no result shown. Hits are enriched below; roughly 2.9% of the tested compounds scored in any of these assays.

SMILES	OX1R antag-1	CHO parental Ca	CHO-K1 Ca ag	M1 PAM parental	CHO-K1 Ca antag	OX1R antag-2
CCN(CC)S(=O)(=O)c1cccc(NC(=O)Nc2cccc(C(F)(F)F)c2)c1	39.1*	58.7*	10.9	3.4	22.9	20.1
Cc1c(C(=O)NCc2ccc3c(c2)OCO3)oc2ccccc12	45.0*	-8.6	1.2	11.0	-0.8	-3.3
CC1=NN(C(=O)c2ccc(Cn3nc(C)c([N+](=O)[O-])c3C)o2)C(O)(C(F)(F)F)C1 (centres undefined)	34.9	-8.9	1.7	-1.9	1.2	-7.8
Cc1ccc([C@@H]2CC=C(C(=O)O)[C@H](c3ccc(Cl)cc3)N2S(=O)(=O)c2ccccc2C)cc1	49.0*	-6.2	0.8	15.8	-12.4	32.7
O=C(Nc1ccccn1)c1ccc([N+](=O)[O-])cc1Cl	55.7*	-5.3	-0.8	14.6	-6.0	-6.7
O=C1CCC(C(=O)N2CCN(c3cnccn3)CC2)CN1CCc1ccc(Cl)cc1 (centres undefined)	·	·	0.4	6.4	-2.8	·
COc1ccc(C(=O)c2c(C(F)(F)F)oc3c2C(=O)c2ccccc2C3=O)cc1OC	19.9	-24.4	0.9	12.5	0.5	-14.7
S=C(NCCC(c1ccccc1)c1ccccc1)Nc1cccc(Cl)c1	68.4	5.8	5.7	-4.5	25.5*	26.6
COc1ccc(NC(=O)C2CCCN2S(=O)(=O)c2cccc3cccnc23)cc1OC (centres undefined)	31.1	-7.4	0.4	7.6	3.3	-8.6
CC(C)(C)[C@H]1COC(=O)[C@@H](Cc2ccc(F)cc2)C/C=C\C[C@@H](CC(=O)N[C@@H](CO)Cc2ccccc2)C(=O)N1	62.3*	-34.0	4.4	7.6	-6.7	42.5
COc1ccccc1Nc1cc2cc(Br)ccc2c(=O)[nH]1	45.8	-18.2	0.7	-1.6	5.3	1.5
O=C(NCCN1C(=O)S/C(=C/c2cccnc2)C1=O)C1CC(=O)N(Cc2ccccc2)C1 (centres undefined)	53.1*	-7.2	0.0	3.2	-6.9	-22.0
Cc1ccc(Oc2cnc3ccccc3n2)cc1	7.9	0.4	0.8	18.9	-13.2	-3.5
O=C(c1ccc(F)cc1)C1CCN(Cc2ccccc2)CC1	·	·	15.9*	4.0	6.9	·
COc1ccc(NC(=O)c2c(Nc3ccccc3)sc(C(=O)c3ccc(F)cc3)c2N)cc1	19.4	31.0*	5.7	1.9	20.0	13.8
NC(=O)C1CCN(c2nc(-c3ccc(F)cc3)cs2)CC1	57.2*	-6.1	1.2	14.7	-14.6	-4.3
O=C(CN1C(=O)c2ccccc2C1=O)Nc1cccc([N+](=O)[O-])c1	10.1	-8.0	0.8	5.6	3.4	-21.8
COc1ccc(Nc2sc(C(=O)c3ccc(Cl)cc3)c(N)c2C(=O)Nc2ccccc2OC)cc1	0.1	70.6*	19.6*	13.4	31.5*	100.9*
COc1ccc(OC)c(NC(=O)c2cc(-c3cc(C)cc(C)c3O)n[nH]2)c1	62.2*	-17.3	0.4	-5.6	-1.4	26.8
O=C(OC(c1ccccc1)c1nccc2ccccc12)c1cc([N+](=O)[O-])cc([N+](=O)[O-])c1 (centres undefined)	62.2*	-30.3	12.1	16.5	4.1	-45.3
NC(Cc1ccc(Cl)cc1)c1csc(NC(=O)Nc2ccccc2-c2ccccc2)n1 (centres undefined)	·	·	1.0	-2.8	16.2	·
CN1CCn2cnc(C(=O)NCc3ccccc3)c2C1=O	·	·	4.6	-9.3	11.3	·
CC(=O)Nc1cccc(-c2ccnc3c2CC(C(=O)NCc2cccs2)O3)c1 (centres undefined)	·	·	2.2	-4.3	-3.7	·
S=C(NCc1ccccc1)C(=S)NCc1ccccc1	·	·	0.5	10.6	-13.8	·
O=C(O)c1ccc(NC2=C(N3CCOCC3)C(=O)c3ccccc3C2=O)cc1	20.3	19.7	0.1	15.4	-2.8	6.7
SMILES	OX1R antag-1	CHO parental Ca	CHO-K1 Ca ag	M1 PAM parental	CHO-K1 Ca antag	OX1R antag-2
COc1cc(/C=C2\CCn3c2nc2cc(C(=O)O)ccc2c3=O)ccc1OC(F)F	9.8	-6.6	0.9	4.2	-10.2	-19.5
Nc1ccc2nc(CCc3ccccc3)[nH]c2c1	21.2	-12.4	2.8	9.3	-3.9	-8.5
O=C(NCC(F)(F)F)c1[nH]c(C(F)(F)F)nc1-c1ccccc1	·	·	1.3	5.9	-5.3	·
CC1(C)OC(=O)N(c2ccccc2)C12C=Cc1cc(Br)ccc1O2 (centres undefined)	9.1	36.2*	-0.3	-4.5	8.7	-16.2
Cc1ccccc1NC(=O)c1ccc(F)c(S(=O)(=O)N2CCCCC2)c1	5.2	-16.7	19.2*	-0.3	1.6	-20.0
Cc1nn(C(=O)c2cccc([N+](=O)[O-])c2)c(C)c1Sc1ccccc1	52.8	-3.6	-0.7	-7.7	26.2*	-12.6
COc1ccc(NC(=O)CN2CCC(C(=O)c3ccc(F)cc3)CC2)c(OC)c1	58.4	-27.5	36.8*	-9.4	-10.8	-14.6
CN1C(=O)[C@H]2[C@@H](c3ccc(C(F)(F)F)cc3)N[C@]3(CCCN(Cc4ccc(C(F)(F)F)cc4)C3=O)[C@H]2C1=O	·	·	0.2	12.1	-18.9	·
O=C(Nc1ccccc1)Nc1cccc(-c2cn3cccnc3n2)c1	13.1	-11.1	2.5	4.5	-10.3	-29.9
COc1ccc(-n2ccnc(SCC(=O)NC3CCCC3)c2=O)cc1	44.6*	-6.0	0.2	-12.7	-2.7	-7.5
CCC(O)c1c(-c2ccccc2)nn(C)c1Cl (centres undefined)	14.2	-7.9	-0.3	4.9	3.2	-3.5
COc1ccc(CCN2CC(C(=O)NCCCc3ccncc3)CCC2=O)cc1 (centres undefined)	·	·	0.0	-7.5	24.9*	·
Cc1cc(NS(=O)(=O)c2ccc(NC(=O)c3c(F)c(F)c(F)c(F)c3F)cc2)nc(C)n1	31.8	-3.4	0.7	11.0	-3.8	-12.8
CCc1ccc(NC(=O)C2CCN(S(=O)(=O)c3ccc4c(c3)NC(=O)C(C)S4)CC2)cc1 (centres undefined)	13.1	56.6*	6.3	3.6	11.1	19.2
COc1ccc(CNC(=O)c2cc(-c3ccncc3)nc3c(C)cc(C)cc23)cc1OC	48.1*	-19.1	6.0	-0.8	-14.5	-8.1
CC[C@@]12C(=O)N(c3cccc(F)c3)C(=O)N1[C@H](c1ccc(Br)cc1)[C@@H]1C(=O)N(C(C)(C)C)C(=O)[C@@H]12	25.9	-9.2	0.4	13.5	-28.2	-28.2
Cc1ccc(NC(=S)N2CCN(S(=O)(=O)c3ccc(C)cc3)CC2)cc1	·	·	0.6	12.8	-2.8	·
CCN(CC)c1ccc(/C=C/C(=O)C2C(=O)C=C(C)OC2=O)cc1 (centres undefined)	14.2	75.1*	50.3*	-20.3	44.1*	97.7*
COc1ccc(CNc2ccc3cn[nH]c3c2)c(OC)c1OC	36.9*	-6.8	0.4	20.6	-18.2	6.5
Cn1c(CBr)c(C(=O)c2ccc([N+](=O)[O-])cc2)c(=O)n(C)c1=O	51.3*	-4.7	0.0	-20.2	-1.9	-16.1
Cc1ccc2nc(-c3ccc(C#N)cc3)c(Cc3ccccc3C(F)(F)F)n2c1	·	·	1.1	15.2	-19.1	·

Assay outcomes: PubChem, The Scripps Research Institute Molecular Screening Center
